What was measured:
[1] = biological target: Beta-2 adrenergic receptor (Cavia porcellus) (UniProt Q8K4Z4)
Homo sapiens [2] = organism: Homo sapiens; test: Inhibitory activity against U-46,619-induced (1 uM) human platelet activation (aggregation); assay type: functional
Summary of the method: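 Human platelet-rich plasma from volunteers free of medication for at least 10 days, with aspirin (1 mM) to block endogenous prostaglandins. Drug and aspirin preincubated 1 min, then U46619 (0.3–1 μM, minimum concentration giving maximal aggregation) added. Turbidometric aggregation monitored for 4 min. IC50 read graphically from percent response versus log concentration plots, reported as pIC50.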

Thromboxane A2 receptor = biological target: T1, Thromboxane A2 receptor (Homo sapiens, UniProt P21731); test: Inhibitory concentration against radioligand [3H]SQ-29,548 (5 nM) binding to TP receptors in human platelets
T1 sequence (P21731 whole entry): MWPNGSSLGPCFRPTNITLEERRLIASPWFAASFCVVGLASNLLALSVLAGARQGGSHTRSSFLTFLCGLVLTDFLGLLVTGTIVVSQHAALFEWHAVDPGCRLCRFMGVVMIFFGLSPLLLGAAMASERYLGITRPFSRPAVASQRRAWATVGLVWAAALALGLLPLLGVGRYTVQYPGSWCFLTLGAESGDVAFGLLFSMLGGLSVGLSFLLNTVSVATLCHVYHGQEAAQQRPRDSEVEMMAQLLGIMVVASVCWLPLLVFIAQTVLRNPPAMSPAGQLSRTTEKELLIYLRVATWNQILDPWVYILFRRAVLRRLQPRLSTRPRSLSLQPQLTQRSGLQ

[3] = biological target: Beta-1 adrenergic receptor (Cavia porcellus) (UniProt B0FL73); conditions: Cardiac atrium
Sequence of Beta-1 adrenergic receptor (Cavia porcellus) (B0FL73 1-467): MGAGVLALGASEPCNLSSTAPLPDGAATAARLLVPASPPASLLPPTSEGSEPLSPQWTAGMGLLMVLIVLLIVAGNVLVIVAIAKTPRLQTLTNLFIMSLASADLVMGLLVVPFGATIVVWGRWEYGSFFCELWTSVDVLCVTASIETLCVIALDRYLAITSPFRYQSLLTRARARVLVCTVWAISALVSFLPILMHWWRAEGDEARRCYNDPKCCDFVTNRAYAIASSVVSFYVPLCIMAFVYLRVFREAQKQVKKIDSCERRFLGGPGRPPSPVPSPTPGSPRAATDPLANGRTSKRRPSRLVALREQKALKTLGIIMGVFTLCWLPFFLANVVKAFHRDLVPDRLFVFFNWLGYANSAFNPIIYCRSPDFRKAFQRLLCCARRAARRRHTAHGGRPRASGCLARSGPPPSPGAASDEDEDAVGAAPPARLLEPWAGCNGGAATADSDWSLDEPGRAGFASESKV

Homo sapiens [4] = organism: Homo sapiens; test: Inhibitory activity against U-46,619-induced (1 uM) human platelet activation (Serotonin secretion); assay type: functional
Summary of the method: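 Aspirin (1 mM) plus drug for 1 min, then U46619 (0.3–1 μM). Supernatant counted by liquid scintillation. Percent secretion = (sample − unstimulated background cpm)/(total − background cpm) × 100. IC50 taken graphically from log concentration–response plots, given as pIC50.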

Homo sapiens [5] = organism: Homo sapiens; test: Potency ratio of human platelet aggregation; assay type: functional

Sequence of Beta-2 adrenergic receptor (Cavia porcellus) (Q8K4Z4 whole entry, looked up): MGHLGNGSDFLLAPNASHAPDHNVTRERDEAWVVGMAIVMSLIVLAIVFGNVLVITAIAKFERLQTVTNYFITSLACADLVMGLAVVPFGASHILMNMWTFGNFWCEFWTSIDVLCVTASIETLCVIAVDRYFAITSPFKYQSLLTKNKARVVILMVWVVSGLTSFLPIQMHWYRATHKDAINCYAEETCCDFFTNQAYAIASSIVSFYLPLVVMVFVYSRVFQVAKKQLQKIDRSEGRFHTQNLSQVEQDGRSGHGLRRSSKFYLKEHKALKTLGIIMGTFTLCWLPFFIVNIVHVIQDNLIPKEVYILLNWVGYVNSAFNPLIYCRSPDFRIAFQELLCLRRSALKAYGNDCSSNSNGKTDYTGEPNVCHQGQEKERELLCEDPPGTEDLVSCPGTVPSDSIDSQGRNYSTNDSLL

Row | SMILES | pD2 [1] | IC50 (Homo sapiens [2]) | IC50 (Thromboxane A2 receptor) | Ki (Thromboxane A2 receptor) | pD2 [3] | IC50 (Homo sapiens [4]) | Potency ratio (Homo sapiens [5])
1 | O=[N+]([O-])c1ccc(CC2NCCc3cc(O)c(O)cc32)cc1 (configuration not stated) | 7.49 | 44.7 µM | 25.1 µM | 9.55 µM | 7.26 | 60.3 µM | 
2 | O=[N+]([O-])c1cc(CC2NCCc3cc(O)c(O)cc32)ccc1O (configuration not stated) | 6.55 | 1.26 µM | 0.871 µM | 0.339 µM | 5.91 | 1.12 µM | 
3 | COc1cc(C[C@@H]2NCCc3cc(O)c(O)cc32)cc(OC)c1OC [TRETOQUINOL] | 7.26 | 1.15 µM |  |  | 7.36 | 1.32 µM | 
4 | COc1cc(CC2c3cc(O)c(O)cc3CCN2CCc2ccccc2)cc(OC)c1OC (configuration not stated) | 4.64 | 38 µM | 41.7 µM | 16.2 µM | 4.62 | 34.7 µM | 0.0302
5 | COc1cc(CC2NCCc3cc(O)c(O)cc32)cc(I)c1OC (configuration not stated) |  |  |  |  |  |  | 1.12
6 | COc1cc(NC2=NCCc3cc(O)c(O)cc32)cc(OC)c1OC | 3.95 | 200 µM |  |  |  | 204 µM | 0.00575
7 | COc1cc(CC2c3cc(O)c(O)cc3CCN2Cc2ccccc2)cc(OC)c1OC (configuration not stated) |  |  |  |  |  |  | 0.0331
8 | Nc1ccc(CC2NCCc3cc(O)c(O)cc32)cc1 (configuration not stated) | 6.75 | 129 µM | 89.1 µM | 34.7 µM | 6.21 | 145 µM | 
9 | COc1cc(N=C2NCCc3cc(O)c(O)cc32)cc(OC)c1OC |  |  | 275 µM | 120 µM |  |  | 
